Assay results as given in the EternaBench riboswitch data.

Test system: MS2 coat protein
Experiment: apparent Kd, MS2 coat protein; higher = weaker binding; RNA-MaP array; FMN 200 µM where present
Outline: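 The apparent Kd comes from binding curves fitted cluster by cluster, filtered, and summarised as a median. Those curves followed SNAP-549-labelled MS2 coat protein from 0.7 or 1.5 nM, doubling to 3 µM, on Illumina sequencing-chip clusters where stalled E. coli RNA polymerase had transcribed the designs, without and then with constant ligand. The buffer was 100 mM Tris-HCl pH 7.5, 80 mM KCl, 4 mM MgCl2, BSA, DTT, yeast tRNA and Tween-20, and green signal was normalised to red-channel RNA signal and control-cluster median Fmax.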

[1] = designed as: ON switch for flavin mononucleotide, no ligand
[2] = ligand present: flavin mononucleotide, designed as: ON switch for flavin mononucleotide
[3] = designed as: OFF switch for flavin mononucleotide, no ligand
[4] = ligand present: flavin mononucleotide, designed as: OFF switch for flavin mononucleotide

Sequence | apparent Kd [1] [nM] | apparent Kd [2] [nM] | apparent Kd [3] [nM] | apparent Kd [4] [nM]
UUUACAUGAGGAUCACCCAUGUCUUGAAAGAUUAGUUUUGGUGAGGAUAUACAUGAUAAAGAAUUGUAGAAGGCACUGGGUACA | 258 | 124 |  | 
CCGCGACACGAAGGAUAUGUGGGUGGUAGUCUGUGCUCCGCCUACAUGAGGAUCACCCAUGUAUCACAGAAGGUCGGACGUCGA | 26.7 | 125 |  | 
GCACUUAGAGAGGUACCGUUACGAACAUGAGGAUCACCCAUGUAGGAUAUGCUAAUAGUAUUGAAGCAGAAGGACACUAAGUGC |  |  | 7.21 | 30.4
GAGACACAUGAGGAUCACCCAUGUGAGGAUAUCCGAAGGACCAAAUUAAGAAUUAAAGGGAGAAGGCACAUAAA |  |  | 27 | 25.9
GCUCGCGUCGGUUCGCUGGCCUGAGAGGAUAUCCACUGGCAUGUCGACAUGAGGAUCACCCAUGUGGAGAAGGCUCAGGAUAAA |  |  | 311 | 552
CUUUAGUGAGGAUAUCAGUAGUAAUACAAUAGUAUUACUACUGAGAAGGCACAUGAGGAUCACCCAUGUUUCUC |  |  | 31 | 136
UAAAUUCGAAACAUGAGGAUCACCCAUGUGUUGUGGUUUAUAUAGGAUAUGUGGAUACUUUUUUGACAGAAGGAUGAUGGUACU | 13.2 | 10.9 |  | 
CGCAAGUCAGGAUAUUCGACUGGUCCAUCUGUGGAUUUGUAGGAGAAGGGACAUGAGGAUCACCCAUGUUUGUU |  |  | 30.6 | 23.9
UGAAAUCAUGUAGGAUAUGCAUGGCGAAGCUACGCAGAAGGACAUGAGGAUCACCCAUGUUAUAGCUACCAAGUUAGGUGGCAA |  |  | 155 | 138
UAUUAACACGAAGGAUAUGGUUACAUGAGGAUCACCCAUGUAUGUAUAUUGAUCUAGAUUUUUAACCAGAAGGUCGUGAGUAAA |  |  | 50.8 | 72.2
AGAAACUACGAGAAGGACAUGUGGUCCUUCAGUUACAUGAGGAUCACCCAUGUAGGAUAUCGUAGUUUCAGGAUCGUGAGAUCG |  |  | 40.4 | 20.4
GUAACUUAUGUGAGGAUAUAUUAUGUCUUGGUGUAGUAGAAGGCACAUGAGGAUCACCCAUGUCCAAUUGGUCU |  |  | 229 | 457
GUAGCAUACCGAGGAUAUUCAUACCGUAAUCGGACAUGAGGAUCACCCAUGUGGCGAAAGCCUUGGGAGAAGGCGGAAUGCUAC | 630 | 27.6 |  | 
CAGCACAUGAGGAUCACCCAUGUGCAUCCAUCAUGUGCCGUGCAGGAUAUAGACCGCCGUCCAGUCUAGAAGGGCACCGAUGAC |  |  | 159 | 75.1
UGCUGACGAGGAUAUACAUGAGGAUCACCCAUGUUGGUCAAGCGACGAUAGUCGCAAUGUAGAAGGCGUCAGCU |  |  | 483 | 208
AUCAUCUCGUCAGGAUAUACGUCACUGCGUCAGCAGUGUGGUAAGAUCACAUGAGGAUCACCCAUGUAGAAGGGACGAGCUGAU |  |  | 14.4 | 226
ACAUUUAAUACAGGAUAUGUUGGUAUACAAUAGAUUGGUUAUAACACAUCAACAGAAGGGUAGAACAUGAGGAUCACCCAUGUA | 53.6 | 23.3 |  | 
AUUUAUGGCCAGAAGGACAUGAGGAUCACCCAUGUAGGAUAUGGACGAUUUUACUCGGCGGUUUGUUAAGGAAGCACCGGCGGU | 7.76 | 6.08 |  | 
UGGUACAUCAUAGGAUAUCGUGUGUAAACAUGAGGAUCACCCAUGUCAUCCGAGAGUAUGUCGACCGAGAAGGGUGAUGUACCU | 45.4 | 72.7 |  | 
UGGUACUAGGGAGGAUAUGGGAAGAUACAUGAGGAUCACCCAUGUUUAAGAAUGCCGAGAGGCGACUAGAAGGCCCUAGUACCU | 311 | 15.3 |  | 
ACGUUCAAAGGAUAUACAUGAGGAUCACCCAUGUCCGUCAUGCAAGCGACGGUUUGCUGUAGAAGGUUGAACGC |  |  | 22.4 | 114
AUUGAUGUUGAGGAUAUGCUUAUAUUUAUACUUGCAGAAGGCGAUACAUGAGGAUCACCCAUGUUCAUGGAAGU |  |  | 31.3 | 33.8
ACGCUUUGGGAGAAGGUACUUUAAAAUAUUUCCACAUGAGGAUCACCCAUGUAAGGAUAUCCCAUCGUUAAAUAUUAUACAGCA |  |  | 8.91 | 6.88
UCCACUGCUGAGAAGGGAUAGAUAUCGUUCUAGUCAGGAUAUCAAUACAGUGCAGCAUGAGGACAUGAGGAUCACCCAUGUAUU | 14.2 | 10.9 |  | 
AAGAAGUGAGGAUAUAGUUGCACUAGCUAAUGCUAGUGCAACUAGAAGGCACAUGAGGAUCACCCAUGUAAAAG |  |  | 29.1 | 41.9
UUAAUGACUGUGAGGAUAUCGGAUAGAUAGAUAUUCGAGAAGGUACAUGAGGAUCACCCAUGUGUGAUUAGAGA |  |  | 245 | 291
UGUGAGAUGAUGUUAGAUAGGAGAACAUGAGGAUCACCCAUGUAGGAUAUUCAAAGACGAAGAUAGAAGAAGGACAUAGGUAUC |  |  | 30.3 | 78.2
AGAUGACAAAGUCAUCUCUGACGGACAUGAGGAUCACCCAUGUAGGAUAUGCUACUCAAAGAGUAGCAGAAGGACAUGUGUCUU |  |  | 33.5 | 173

Sequence | apparent Kd [1] [nM] | apparent Kd [2] [nM] | apparent Kd [3] [nM] | apparent Kd [4] [nM]
UUCGUGCUGCUUUGCUGUACGAGUACAUGAGGAUCACCCAUGUAGGAUAUGGACAUGAGGAUCACCCAGAAGGAUAUGUGUUGC |  |  | 113 | 141
UUAUGCUUAGAGAAGGUUCAAACUACAUAUUGCGCACAUGAGGAUCACCCAUGUUGGUGAAUAAGAAAGGAUAUUUGACUGUGC |  |  | 245 | 171
CCCUCACAUGAGGAUCACCCAUGUCCUAGCAGGUCAGGAUAUAGCCCGCAUCCGCUGCGGCUAGAAGGGACAGCUG | 244 | 105 |  | 
AUCAGCUGGUCAGGAUAUACAUCACUGCUUCGGCAGUGUAUUAAGAUCACAUGAGGAUCACCCAUGUAGAAGGGACCAGCUGAU |  |  | 30.3 | 341
UGGUACAUGGGAGGAUAUCCUCAACAUGAGGAUCACCCAUGUAAGAAUUAUAAGCCGAAAGGCAUGGAGAAGGCCCAUGUACCU | 71.6 | 15.3 |  | 
UAAUCUCAGAUAGGAUAUAUAGGAUAACUUAAGACCUAACAUGAGGAUCACCCAUGUGAUUAUUCGUAGAAGGAUCAUUGAACC | 206 | 217 |  | 
CGCGCGGUGUAGAAGGGUGACAUGAGGAUCACCCAUGUGCGGAGGCGCCCAUUGACGCCUCCGCCACAGGAUAUACACCACGCC | 46.8 | 66.9 |  | 
CUUUAGUGAGGAUAUCUGGCUUCGAUCGUGAGAUCGAGGCUAGAGAAGGCACAUGAGGAUCACCCAUGUUCCUC |  |  | 40.1 | 439
GUCGUGUGAGGAUAUGAUUUUUCGGCGGGAUUGCGACUGCUUCAGAAGGCACAUGAGGAUCACCCAUGUAUGUC |  |  | 10.7 | 25.5
ACUUCACAUGAGGAUCACCCAUGUCAGGCCGGACUAGGAUAUUAUCAUGCAGCGUAACAGUGAGAAGGAGUUGGAU | 91.2 | 89.3 |  | 
AAGCCCUGAGGAUAUCCCAACUCGCACAUGAGGAUCACCCAUGUCCUCCUCUGGGCUUCGGGAGAAGGCAGGUCUC |  |  | 43.1 | 114
CCGGAAAGGAAGGAUAUGCUAGACGAUAGUCUAGCAGAAGGUCCUACAUGAGGAUCACCCAUGUGUCCUACCGG |  |  | 45.2 | 54.4
UCGGCGCGAGGAUAUACGUUUGCUUUUUAGGAUCGUUGCGUACAUGAGGAUCACCCAUGUAGAAGGCGCGCCGC |  |  | 14.6 | 19.5
GGGCUGUCAGGAUAUGGGCUCGGGCUCGAAAGGGCUCGGGCUCAGAAGGGACAUGAGGAUCACCCAUGUGGCCC |  |  | 35.7 | 32.8
ACCAAGCGAGGAUAUACUUAGAUUUUUUCGUUUAGUCUCGAACAUGAGGAUCACCCAUGUAGAAGGUGCUUCAC |  |  | 47.8 | 46.5
UUUGUAUAGCAAGGAUAUGUUUAAUUAUAGUUGCCUCAUACAUGAGGAUCACCCAUGUUUUACUUACAGAAGGUGCAAUGAUUU |  |  | 316 | 317
UAGGACUACGUAGGAUAUUAAAUCAUGUACUACAUGAGGAUCACCCAUGUUAAUUUAACAUCAGCUGAGAAGGACGUGGUAAAU | 120 | 58.5 |  | 
GAAUUCGCAUGAGGAUAUGCACUCAUUUCAUGUGCAGAAGGUAUAACAUUAGACAUGAGGAUCACCCAUGUAUUGGUCAGUAAC | 15 | 13.4 |  | 
AAAAAGUCAGGAUAUAGAAAAGGUCACGAAAGUGACAAAGGCUAGAAGGGACAUGAGGAUCACCCAUGUAAAAA |  |  | 31.9 | 31.1
AAAAAACAUGAGGAUCACCCAUGUAAGGAUAUGACUUAAAUAAAGAAAGAAGAAAUAGUCAGAAGGUACAAAUA |  |  | 45.3 | 51.1
GUGAGGUAAGGAUAUAGUAGUGAAGGUAAAAUAUGAGAAUGCUAGAAGGUACAUGAGGAUCACCCAUGUUAGGG |  |  | 211 | 203
CGCUACAGCCAGAAGGACAUGAGGAUCACCCAUGUAGGAUAUGGGAGACGAGGUCCAGUGUAGAGAAACUACGCUACUGUAGCG | 292 | 151 |  | 
GGUGCGUAUGUGAGGAUAUGCUGGUCCUUGGCUCGGCAGAAGGCACAUGAGGAUCACCCAUGUGGUGUCGUACU |  |  | 130 | 46
CUUUUAUAAUAGAAGGUAGACUUUAAGUGGAUCACCCAUGUGUAGGUACUAAGGAUAUGUAGUUACAUGAGGAUCACCCAUGUU | 172 | 143 |  | 
CAGUACUGAGGAUAUACAUGAGGAUCACCCAUGUGUUCCAGCUAGGAAACUAGCAAGAGUAGAAGGCAGUACUG |  |  | 23.7 | 459
GUCUGACAUGAGGAUCACCCAUGUAUUCGAGCAUGAGGAUAUAUGACUCGUCAUCGGCGGAUAGAAGGCAUGGUUG | 169 | 192 |  | 
AACUAUGUAUUUAUAGUGUCUGACAGAAGGCAAUAGGUUGUGACCGACAUGAGGAUCACCCAUGUUGAGGAUAUGUCUAGCUAC |  |  | 40.4 | 264
